The values below come from ChEMBL document CHEMBL1157617, “A new class of naphthalimide-based antitumor agents that inhibit topoisomerase II and induce lysosomal membrane permeabilization and apoptosis” (J Med Chem, 2010).

Calls of active or inactive are those of the source. The rule behind the calls is not given here.

The test system of assay [1] is HL-60. Description: Cytotoxicity against human HL60 cells after 72 hrs by MTT assay. Type of assay: functional, cell-based. Conditions: HL-60, 24 h, in the assay text read “after 24 hrs” for “after 72 hrs”. The method, boiled down:
(§1)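 MTT viability assay on HeLa, HL-60, MCF-7, MKN45 and LS174 cells. MTT (500 μg/mL) was added for 4 h at 37 °C and formazan dissolved in DMSO; A570 was read. IC50 came from linear regression; experiments were done in triplicate.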

The test system of assay [2] is MCF7. Description: Cytotoxicity against human MCF7 cells after 72 hrs by MTT assay. The class given is functional, cell-based. Conditions: MCF7, 24 h, in the assay text read “after 24 hrs” for “after 72 hrs”. The procedure, abridged: as §1
In assay [3] the test system is Calf thymus DNA. Briefly: Binding affinity to calf thymus DNA assessed as circular dichroism by CD spectroscopy. The class given is nucleic-acid assay. Conditions: Bos taurus. The method, boiled down: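 CT DNA (100 μM) with drug (20 μM) in 20 mM Tris-HCl pH 7.4. DNA concentration set by UV absorbance, A260/A280 above 1.8. CD spectrum recorded 200-400 nm in a 1 cm cell after shaking, thermal equilibration and buffer subtraction. Analysed over 230-300 nm.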
A general note: CD spectra are sensitive to the conformation of chiral molecules.

For assay [4], the system named is Nucleic Acid. Description: Induction of conformational changes in Escherichia coli pBR322 DNA assessed as DNA relaxation at 100 uM after 2 hrs by gel electrophoresis. The class given is nucleic-acid assay. The method, boiled down: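 pBR322 plasmid (200 ng) was incubated with compound at 100 μM in Tris-HCl pH 7.4 for 2 h at 37 °C. Samples ran on 1% agarose and were stained with ethidium bromide; supercoiled versus relaxed forms were judged from gel migration.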

For assay [5], the target named is DNA topoisomerase 2-alpha (Homo sapiens) (UniProt P11388). Briefly: Inhibition of DNA topoisomerase 2-mediated kDNA decatenation at 100 uM. The method, boiled down: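 Cell-free topo II decatenation: 0.2 μg kDNA was incubated with HeLa-cell topo II extract and compound at 100 μM. The cleavage buffer contained 50 mM Tris-HCl pH 8.0, 120 mM KCl, 10 mM MgCl2, 1 mM ATP and 0.5 mM DTT. Reactions ran 15 min at 37 °C and were stopped with SDS. Products were resolved on 1% agarose and stained with ethidium bromide.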

In assay [6] the test system is HeLa. Briefly: Induction of lysosomal membrane permeabilization in human HeLa cells assessed as acridine orange red fluorescence at 14 uM after 24 hrs by flow cytometry. The class given is functional. The method, boiled down:
(§2)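 Each compound was tested at three concentrations on HeLa cells for 24 h. Adherent and floating cells were pooled and stained with 20 μg/mL acridine orange for 2 min at room temperature. Lysosomal rupture was scored by flow cytometry as percentage of cells with AO red fluorescence.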
(In general: In flow cytometry, cells or beads pass a laser one at a time.)

In assay [7] the test system is HeLa. Description: Induction of lysosomal membrane permeabilization in human HeLa cells assessed as acridine orange red fluorescence at 17 uM after 24 hrs by flow cytometry. Type of assay: functional. The method, boiled down:
as §2

Assay [8] concerns HeLa. Briefly: Induction of lysosomal membrane permeabilization in human HeLa cells assessed as acridine orange red fluorescence at 20 uM after 24 hrs by flow cytometry. The class given is functional. The procedure, abridged: as §2
Assay [9] deals with HeLa. Briefly: Induction of cytochrome c release into cytosol in human HeLa cells at IC50 concentration after 24 hrs by FITC/Hoechst soluble immunocytochemical staining. Type of assay: functional, cell-based. The procedure, abridged: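 HeLa cells were treated 24 h at compound-specific concentrations, then fixed in 10% formaldehyde, permeabilized in 90% methanol and blocked with milk. Staining was rabbit anti-cytochrome c (1:500) then FITC goat anti-rabbit IgG (1:100), 1 h each at room temperature, with 2 μg/mL Hoechst 33258 as counterstain. Cytosolic green signal was imaged by confocal microscopy.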

In assay [10] the test system is HeLa. Briefly: Induction of apoptosis in human HeLa cells assessed as damaged cells at IC50 concentration after 24 hrs using annexin V/propidium iodide staining by flow cytometry. Type of assay: functional. Conditions: in the assay text read “late apoptotic cells” for “damaged cells”. The method, boiled down: (§3)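 HeLa cells, seeded at 1 × 10^6 per well, were treated for 24 h at a fixed concentration set per compound. Cells were washed in cold PBS and resuspended in binding buffer. Staining was annexin V-FITC at 4 °C in the dark for 15 min, then PI for 5 min. Quadrants were read by flow cytometry: live, early apoptotic, late apoptotic, damaged. Run three times.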

The test system of assay [11] is HeLa. Description: Induction of apoptosis in human HeLa cells assessed as early apoptotic cells at IC50 concentration after 24 hrs using annexin V/propidium iodide staining by flow cytometry. Type of assay: functional. The procedure, abridged: as §3
Assay [12] concerns HeLa. Briefly: Cytotoxicity against human HeLa cells after 24 hrs by MTT assay. For orientation: Formazan colour is commonly taken as a measure of viable cells.
Assay [13] deals with MKN-45. Description: Cytotoxicity against human MKN45 cells after 24 hrs by MTT assay. Conditions: MKN-45, 24 h.
The nature of assay [14]: Cytotoxicity against human LS 174T cells after 24 hrs by MTT assay. To be noted: LS174T.
In assay [15] the test system is HeLa. Description: Induction of lysosomal membrane permeabilization in human HeLa cells assessed as acridine orange red fluorescence at 4 uM after 24 hrs by flow cytometry. Type of assay: functional. The procedure, abridged:
as §2

In assay [16] the test system is HeLa. Briefly: Induction of lysosomal membrane permeabilization in human HeLa cells assessed as acridine orange red fluorescence at 10 uM after 24 hrs by flow cytometry. The class given is functional. The method, boiled down:
as §2

Assay [17] relates to HeLa. Briefly: Induction of lysosomal membrane permeabilization in human HeLa cells assessed as acridine orange red fluorescence at 7 uM after 24 hrs by flow cytometry. Type of assay: functional. The procedure, abridged:
as §2

Chain of DNA topoisomerase 2-alpha (Homo sapiens) (P11388 whole entry): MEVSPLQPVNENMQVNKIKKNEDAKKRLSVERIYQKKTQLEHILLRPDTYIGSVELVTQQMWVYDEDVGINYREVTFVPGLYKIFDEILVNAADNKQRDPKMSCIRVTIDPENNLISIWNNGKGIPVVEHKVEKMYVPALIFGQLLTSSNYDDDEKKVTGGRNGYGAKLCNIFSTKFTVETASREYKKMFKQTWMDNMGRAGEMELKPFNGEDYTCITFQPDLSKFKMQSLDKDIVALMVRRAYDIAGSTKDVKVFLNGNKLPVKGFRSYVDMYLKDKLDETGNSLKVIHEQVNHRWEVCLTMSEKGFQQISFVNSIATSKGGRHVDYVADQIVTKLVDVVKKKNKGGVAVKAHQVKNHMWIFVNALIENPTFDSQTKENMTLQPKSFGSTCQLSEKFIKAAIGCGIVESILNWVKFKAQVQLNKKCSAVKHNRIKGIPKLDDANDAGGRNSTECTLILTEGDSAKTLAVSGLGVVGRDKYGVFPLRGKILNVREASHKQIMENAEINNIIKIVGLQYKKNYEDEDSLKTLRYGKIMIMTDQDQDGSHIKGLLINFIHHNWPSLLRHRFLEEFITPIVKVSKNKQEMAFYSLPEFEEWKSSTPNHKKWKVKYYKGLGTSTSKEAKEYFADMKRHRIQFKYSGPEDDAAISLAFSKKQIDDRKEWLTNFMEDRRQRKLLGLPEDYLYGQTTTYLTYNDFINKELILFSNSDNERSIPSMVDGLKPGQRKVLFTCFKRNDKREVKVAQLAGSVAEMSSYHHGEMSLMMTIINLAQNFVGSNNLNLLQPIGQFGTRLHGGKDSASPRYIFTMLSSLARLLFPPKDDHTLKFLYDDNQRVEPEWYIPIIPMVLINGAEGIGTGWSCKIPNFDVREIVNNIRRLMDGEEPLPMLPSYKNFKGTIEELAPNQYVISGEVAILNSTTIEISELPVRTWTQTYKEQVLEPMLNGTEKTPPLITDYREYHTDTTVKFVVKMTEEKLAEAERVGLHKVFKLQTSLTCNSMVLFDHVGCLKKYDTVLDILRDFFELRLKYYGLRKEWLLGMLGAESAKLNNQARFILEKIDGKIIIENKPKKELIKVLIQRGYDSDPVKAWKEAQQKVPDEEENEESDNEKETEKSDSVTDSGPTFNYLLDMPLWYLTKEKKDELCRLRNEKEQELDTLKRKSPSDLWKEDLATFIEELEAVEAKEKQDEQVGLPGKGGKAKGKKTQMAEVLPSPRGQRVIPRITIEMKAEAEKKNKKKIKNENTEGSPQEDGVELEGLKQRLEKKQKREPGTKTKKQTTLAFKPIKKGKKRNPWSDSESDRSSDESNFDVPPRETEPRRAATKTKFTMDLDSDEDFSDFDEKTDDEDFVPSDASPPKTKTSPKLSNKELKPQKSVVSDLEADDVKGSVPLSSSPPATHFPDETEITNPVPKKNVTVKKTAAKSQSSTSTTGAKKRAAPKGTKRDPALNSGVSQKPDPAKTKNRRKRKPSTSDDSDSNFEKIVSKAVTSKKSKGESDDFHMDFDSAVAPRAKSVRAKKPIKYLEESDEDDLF

Regarding `CCCCCCCCCCCCN1C(=O)c2cccc3c(NCCNCCN(C)C)ccc(c23)C1=O`, the IC50 was 6.63 µM in [1]; 4.52 µM in assay [2]; 16.8 µM in assay [12]; 11.8 µM in assay [13]; 18.6 µM in assay [14]. The result in assay [3] and in assay [4] was inactive. Also, the result in assay [5] and in [9] was Active. The Activity in assay [6] stood at 94.85%; in assay [7], 93.5%; in [8], 88.49%; in [10], 20.72%; in assay [11] it was 79.21%.

Regarding `CCCCCCCCN1C(=O)c2cccc3c(NCCN4CCN(C)CC4)ccc(c23)C1=O`, the IC50 came out at 12 µM in assay [1]; 8.35 µM in assay [2]; 7.9 µM in assay [12]; 17.4 µM in [13]; 17.9 µM in [14]. The outcome in assay [3] and in assay [4] was inactive. In addition, the result in [5] and in assay [9] was Active. For the same compound, the Activity in assay [15] amounted to 93.04%; in assay [16], 89.89%; in assay [17], 88.55%; in assay [10], 53.82%.

What is called IC50 is the concentration that inhibits the measured activity by half.
